High-throughput results: PubChem BioAssay, several laboratories
An excerpt weighted towards active compounds, which were near 1.5% of everything screened.
VLA-4 inh: inhibition in a human VLA-4 binding assay; P13612; VLA-4 expressing cells, ligand binding flow cytometry; inhibition, % (about 7 µM as worked out from the volumes in the protocol); 330,000 tested, 0.2% active; AID 2557; in the data active = inhibition above about 50%
Target sequence (P13612 whole entry, looked up): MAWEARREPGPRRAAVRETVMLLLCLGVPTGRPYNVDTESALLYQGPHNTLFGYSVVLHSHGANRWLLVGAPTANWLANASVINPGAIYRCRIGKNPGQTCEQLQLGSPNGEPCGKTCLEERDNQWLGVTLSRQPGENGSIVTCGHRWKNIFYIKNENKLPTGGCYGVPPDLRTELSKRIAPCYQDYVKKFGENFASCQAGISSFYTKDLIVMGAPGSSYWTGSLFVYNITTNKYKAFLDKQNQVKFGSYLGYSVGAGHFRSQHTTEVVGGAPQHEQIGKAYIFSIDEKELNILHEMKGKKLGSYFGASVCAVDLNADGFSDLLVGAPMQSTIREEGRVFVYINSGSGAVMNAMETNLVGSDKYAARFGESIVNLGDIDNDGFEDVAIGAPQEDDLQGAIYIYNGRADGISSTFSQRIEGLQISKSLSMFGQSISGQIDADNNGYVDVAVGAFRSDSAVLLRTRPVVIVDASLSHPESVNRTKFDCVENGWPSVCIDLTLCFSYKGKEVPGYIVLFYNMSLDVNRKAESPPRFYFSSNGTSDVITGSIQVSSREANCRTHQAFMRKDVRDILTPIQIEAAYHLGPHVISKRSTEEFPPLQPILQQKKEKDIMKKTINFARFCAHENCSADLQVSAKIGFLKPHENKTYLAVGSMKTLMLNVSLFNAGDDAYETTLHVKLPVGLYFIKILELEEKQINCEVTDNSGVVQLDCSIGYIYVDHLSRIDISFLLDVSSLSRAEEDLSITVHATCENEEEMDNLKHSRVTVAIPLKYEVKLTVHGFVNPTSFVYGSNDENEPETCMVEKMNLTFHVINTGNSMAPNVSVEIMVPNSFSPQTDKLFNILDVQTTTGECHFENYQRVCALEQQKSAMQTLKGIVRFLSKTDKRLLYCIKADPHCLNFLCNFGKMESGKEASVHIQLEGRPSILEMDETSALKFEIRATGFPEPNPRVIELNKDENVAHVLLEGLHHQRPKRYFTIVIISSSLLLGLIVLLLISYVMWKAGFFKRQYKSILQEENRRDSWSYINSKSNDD
T cell HTS: T cell immune modulation candidate | 2C CD8+ T cell-vesicle binding, flow cytometry; active compounds read low | response (vesicle binding), % at 7 µM | 330,000 tested, 0.068% active | AID 2052;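 active = response, share of CD8 T cells binding vesicles, and their 90th percentile fluorescence all below set limits, cut at about 80% in these data, passing the limit was not always enough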;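 also: values below 100% mean blocked vesicle binding to the CD8+ T cells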
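Assay system: 2C TCR transgenic mouse naive CD8+ T cells, MACS-purified | Read-out: CD8+ gate FL2 mean fluorescence as % of same-row positive control | Signal: High-throughput flow cytometry with anti-B7-1 and anti-CD8 staining | Timing: Binding step 1.5 h, 37 °C, antibody labelling 20 min, ice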
CHT allo act: allosteric activators of human choline transporter CHT; Q9GZV3; CHT-expressing cells, membrane potential dye, choline EC20; active compounds read high; LV-AA mutant CHT in HEK293 cells; B-score at 10 µM; 310,000 tested, 0.49% active; AID 488977;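 active = initial fluorescence not abnormally high and integrated response B-score, plate-corrected, over 3 SD above library mean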
CHT block: inhibitors of human choline transporter CHT; Q9GZV3; CHT-expressing cells, membrane potential dye, choline response; active compounds read low; B-score at 10 µM; 310,000 tested, 0.86% active; AID 488975;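 active = B-score over 3 SD under the library average, and starting fluorescence ratio not unusually high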;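 also: choline stimulus applied at its EC90 after an EC20 pre-addition; B-score computed on integrated fluorescence ratio after choline addition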
CHT act confirm: confirmation of human choline transporter (CHT) activators; CHT-expressing cells, membrane potential dye fluorescence (FDSS); % of choline EC20–EC90 response window; HEK293 expressing CHT LV-AA mutant; choline added at its EC20; shares compounds with CHT allo act; activation, % at 10 µM; 2,500 tested, 91% active;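 active = primary screen active, with duplicate mean activation above negative control mean plus 3 SD, cut at about 11% in these data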
HEK293 MP dye: CHT activator counter-screen hit in parental HEK293 cells. membrane potential dye fluorescence (FDSS); measured after EC20 choline addition. shares compounds with CHT allo act. ratio readout change at 10 µM, hits read low. 2,500 tested, 62% active;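 active = duplicate-averaged ratio beyond 3 SD from buffer wells, up or down, though filed actives are nearly all decreases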
Of the large screens only hits and unclear results are named; the others gave an inactive call (follow-up assays come after a bar, where shown).

CN(C)CCCNc1c2c(nc3ccccc13)CCC2	none | CHT act confirm 62 | HEK293 MP dye -66
CCOC(=O)CC1C(=O)NCCN1C(=O)c1cc2c(=O)n3cccc(C)c3nc2s1 (centres undefined)	CHT allo act 6.8 | CHT act confirm 17 | HEK293 MP dye -37
Cc1ccc(C(=O)N2CCCC(Nc3ccc(F)cc3)C2)cc1C (centres undefined)	none
O=C(CC1C=Cc2ccccc2N1C(=O)c1ccccc1)c1ccccc1 (centres undefined)	CHT allo act 10 | CHT act confirm 26 | HEK293 MP dye inactive
Clc1ccc(-n2nnc(-c3cccnc3Cl)n2)cn1	none
O=C(COc1ccc(NC(=O)c2cccs2)cc1)c1ccc(F)cc1	none
CCCCNC(=O)CCC(=O)Nc1ccc2nc(N3CCC(C)CC3)cc(C)c2c1	none | CHT act confirm 38 | HEK293 MP dye -35
C/C=C(\C)C(=O)NCCN1C2=NC[C@H](Cc3ccccc3)N2C[C@@H]1Cc1ccc(OC)cc1	none
COc1cc(NC(=O)CN2C(=O)C(c3ccccc3)=NC23CCCCCC3)cc(OC)c1	CHT allo act 7.6 | CHT act confirm inactive | HEK293 MP dye inactive
O=C(CN1CCN(Cc2ccc(F)cc2Cl)CC1)NCc1ccccc1	none
CC(C)n1c(SCC(=O)N2CCN(C(=O)c3ccco3)CC2)nc2c1c(=O)n(C)c(=O)n2C	none
CC(C)CN1CCN(Cc2cccn2-c2ccc(Cl)cn2)CC1CCO (centres undefined)	none | CHT act confirm 54 | HEK293 MP dye inactive
COc1cc(OC)c([N+](=O)[O-])cc1/C=N/NC(=O)c1ccncc1	none | CHT act confirm 37 | HEK293 MP dye -38
Cc1ccn2cc(-c3cccc(NS(C)(=O)=O)c3)nc2c1	CHT allo act 6.3 | CHT act confirm 35 | HEK293 MP dye -42
CCOc1cc(NC(=O)C(C)C)c(OCC)cc1NC(=O)Nc1ccccc1	none
CCOc1cccc2sc(N(CCN(C)C)C(=O)c3ccc4ccccc4c3)nc12	CHT allo act 9.5 | CHT act confirm 25 | HEK293 MP dye -78
Cc1cc[n+](CCC(=O)O)c2ccccc12	none
CN1CCN(S(=O)(=O)c2ccc3c(c2)oc(=O)n3C)CC1	none
Cc1ccn2cc(-c3cccc([N+](=O)[O-])c3)nc2c1	none | CHT act confirm 39 | HEK293 MP dye -46
O=C1/C(=C/c2cccc(F)c2)Oc2cc(O)ccc21	none
CCN1CCN(c2nc3c(c(=O)[nH]c(=O)n3C)n2CCSc2nc3ccccc3s2)CC1	CHT allo act 13 | CHT act confirm 40 | HEK293 MP dye -45
CC(C)C[C@H]1CN=C(Nc2ccccc2)N1CC1CCC(C(C)(C)C)CC1 (some centres undefined)	CHT allo act 29 | CHT act confirm 59 | HEK293 MP dye inactive
Cc1ccc(-n2nc3c(=O)n(CCCC(=O)NCC(C)c4ccccc4)nc(C)c3c2C)cc1 (centres undefined)	none
Clc1ccc(SCc2cc(Cl)nc(-c3ccccc3)n2)cc1	none
Cc1ccc(-n2cccn2)c(CN2CCCC(CNC(=O)c3ccc(F)cc3)C2)c1 (centres undefined)	none | CHT act confirm 39 | HEK293 MP dye inactive
Clc1cccc(-c2csc(Nc3cccnc3)n2)c1	none
Cc1nnc(Sc2cc(C(=O)NCCCN(C)Cc3ccccc3)c3ccccc3n2)s1	CHT allo act 6.5 | CHT act confirm 24 | HEK293 MP dye -29
CN1CCN(c2nc3c(c(=O)[nH]c(=O)n3C)n2CCCSc2nnnn2-c2ccccc2)CC1	CHT allo act 6.6 | CHT act confirm 47 | HEK293 MP dye -49
CNC(=O)/C(C#N)=C/c1c(N2CCN(C)CC2)nc2c(C)cccn2c1=O	none | CHT act confirm 58 | HEK293 MP dye -56
COc1cc(C2C(C#N)=C(N)Oc3cc(N)ccc32)cc(OC)c1OC (centres undefined)	CHT allo act 7.7 | CHT act confirm 40 | HEK293 MP dye inactive
COc1ccc(N2C(=O)/C(=C\c3ccco3)N=C2SCC(=O)N(C(C)C)C(C)C)cc1Cl	none | CHT act confirm 13 | HEK293 MP dye inactive
CN(Cc1ccccc1)C(=O)c1[nH]cnc1C(=O)N[C@@H](CCCCNC(=O)OC(C)(C)C)C(=O)OC(C)(C)C	CHT allo act 11 (no result: VLA-4 inh, T cell HTS) | CHT act confirm 20 | HEK293 MP dye inactive
CCOc1ccc(S(=O)(=O)N(CC(=O)NN=C2CCN(C)CC2)c2ccc(C)cc2)cc1	none
CCOC(=O)C(C)Sc1cc(CS(=O)(=O)c2ccccc2)nc(-c2ccccc2)n1 (centres undefined)	CHT allo act 7.7 | CHT act confirm inactive | HEK293 MP dye inactive
COc1ccc(CN2CCC(=O)N([C@H](CO)Cc3ccccc3)CC2)cc1OC	none
NCCCC[C@H]1CN=C(N)N1CCC12CC3CC(CC(C3)C1)C2	CHT allo act 8.5 | CHT act confirm 54 | HEK293 MP dye -58
COc1c(N2CCNC(C)C2)c(F)cc2c(=O)c(C(=O)O)cn(C3CC3)c12 (centres undefined)	CHT allo act 6.7 | CHT act confirm 36 | HEK293 MP dye -45
COc1ccc2nc(N/C(N)=N/C(=S)Nc3c(C)cccc3C)nc(C)c2c1	CHT allo act 7.1 | CHT act confirm 50 | HEK293 MP dye -41
O=C(NCC(c1ccco1)N1CCc2ccccc2C1)c1ccc(Cl)cc1 (centres undefined)	none | CHT act confirm 11 | HEK293 MP dye inactive
NC1CCN(c2c(F)cc3c(=O)c(C(=O)O)cn(C4CC4)c3c2Cl)C1 (centres undefined)	none | CHT act confirm 18 | HEK293 MP dye -48
CCC1CCCCN1C(=O)Cn1c(=O)n(CCCC(=O)NCc2ccco2)c(=O)c2sccc21 (centres undefined)	none
CCOC(=O)/C(C#N)=C/c1c(N2CCN(CC)CC2)nc2c(C)cccn2c1=O	none | CHT act confirm 52 | HEK293 MP dye -50
O=C(OCc1c(-c2ccccc2)ncc2ccccc12)c1ccccc1C(F)(F)F	none (no result: CHT allo act, CHT block)
C=CCNc1ncnc2c1[nH]c1ccc(C)cc12	none
CCCCCC(=O)Nc1c2c(nc3ccccc13)CCC2	none
O=C(NNC(=O)c1ccccc1O)c1cccc(Br)c1	none
COc1ccc(CN(C)C(C)C(=O)Nc2cccc3ccccc23)cc1 (centres undefined)	none | CHT act confirm inactive | HEK293 MP dye inactive
COC(=O)[C@@]12CCCCN1[C@H](c1ccc(-c3cccc(Cl)c3)cc1)[C@@H]1C(=O)N(C)C(=O)[C@@H]12	none (no result: CHT allo act, CHT block)
COc1ccc(N(C)C(=O)c2cn(C)c(=O)c3cc(OC)c(OC)cc23)cc1	none
CCOc1ccc(S(=O)(=O)NCc2ccco2)c2ccccc12	none | CHT act confirm 17 | HEK293 MP dye inactive
OC(c1ccc(Cl)cc1)c1nccc2ccccc12 (centres undefined)	none
O=C(Nc1nc2nccc(-c3ccccc3)n2n1)c1ccccc1	none
